Assay results from ChEMBL document CHEMBL2375264, “Potent naphthoquinones against antimony-sensitive and -resistant Leishmania parasites: synthesis of novel α- and nor-α-lapachone-based 1,2,3-triazoles by copper-catalyzed azide-alkyne cycloaddition” (Eur J Med Chem, 2013).

Assays:
[1] = test system: Leishmania amazonensis; assay: Ratio of potassium antimonyl tartrate IC50 to compound IC50 for antimony-sensitive Leishmania amazonensis MHOM/BR/1989/BA199 promastigote infected in Swiss mouse peritoneal macrophages; assay type: functional
[2] = Cytotoxicity against Swiss mouse peritoneal macrophages after 24 hrs by MTT assay; assay type: cell-based, Peritoneal macrophage cell
How it was run: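 Macrophages from peritoneal lavage of Swiss mice with cold FBS-free RPMI-1640. Cells seeded at 4.0 × 10⁶/mL, adhered 1 h, non-adherent cells washed off. Compounds were DMSO stocks diluted in medium over a concentration range, final DMSO ≤0.2%. Viability read by MTT (5 mg/mL solution, 4 h further incubation). CC50 taken as the 50% cytotoxic concentration.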

[3] = test system: Leishmania infantum; assay: Antileishmanial activity against antimony-sensitive Leishmania infantum MCAN/BR/2002/BH400 promastigote infected in Swiss mouse peritoneal macrophages after 72 hrs; assay type: functional, organism-based; settings: MCAN/BR/2002/BH400, 72 h
How it was run: (§1)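 Promastigotes of Sb(III)-sensitive and -resistant lines (resistant to Sb(III) up to 2700), maintained at 25 °C, pH 7.0, in α-MEM with 10% heat-inactivated FBS, kanamycin, ampicillin, L-glutamine, hemin and biopterin. Drugs dissolved in DMSO, diluted in α-MEM across a concentration range, final DMSO ≤0.2%.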

[4] = Selectivity index, ratio of CC50 for Swiss mouse peritoneal macrophages to IC50 for antimony-resistant Leishmania amazonensis MHOM/BR/1989/BA199 promastigote; assay type: functional
How it was run: (§2)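 SI = CC50/IC50. CC50 comes from Swiss mouse peritoneal macrophages, harvested by lavage with cold RPMI-1640 lacking FBS. Cells seeded at 4.0 × 10⁶/mL, allowed to adhere 1 h, then washed free of non-adherent cells. Viability read by MTT (5 mg/mL stock, 4 h).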

[5] = test system: Leishmania amazonensis; assay: Antileishmanial activity against antimony-sensitive Leishmania amazonensis MHOM/BR/1989/BA199 promastigote infected in Swiss mouse peritoneal macrophages after 72 hrs; assay type: functional, organism-based; settings: MHOM/BR/1989/BA199, 72 h; how it was run: as §1
[6] = test system: Leishmania infantum; assay: Antileishmanial activity against antimony-resistant Leishmania infantum MCAN/BR/2002/BH400 promastigote infected in Swiss mouse peritoneal macrophages after 72 hrs; assay type: functional, organism-based; settings: MCAN/BR/2002/BH400, 72 h; how it was run: as §1
[7] = Selectivity index, ratio of CC50 for Swiss mouse peritoneal macrophages to IC50 for antimony-sensitive Leishmania amazonensis MHOM/BR/1989/BA199 promastigote; assay type: functional
How it was run: (§3)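 SI = CC50 / IC50. CC50 is from Swiss mouse peritoneal macrophages, read by MTT after lavage and 1 h adherence. […] Promastigotes grown in α-MEM with 10% heat-inactivated FBS, hemin and biopterin, pH 7.0, 25 °C. DMSO ≤0.2% final. Triplicate.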

[8] = Selectivity index, ratio of CC50 for Swiss mouse peritoneal macrophages to IC50 for antimony-sensitive Leishmania infantum MCAN/BR/2002/BH400 promastigote; assay type: functional; how it was run: as §3
[9] = test system: Leishmania infantum; assay: Ratio of potassium antimonyl tartrate IC50 to compound IC50 for antimony-sensitive Leishmania infantum MCAN/BR/2002/BH400 promastigote infected in Swiss mouse peritoneal macrophages; assay type: functional
[10] = Selectivity index, ratio of CC50 for Swiss mouse peritoneal macrophages to IC50 for antimony-resistant Leishmania infantum MCAN/BR/2002/BH400 promastigote; assay type: functional; how it was run: as §2
[11] = test system: Leishmania amazonensis; assay: Antileishmanial activity against antimony-resistant Leishmania amazonensis MHOM/BR/1989/BA199 promastigote infected in Swiss mouse peritoneal macrophages after 72 hrs; assay type: functional, organism-based; settings: MHOM/BR/1989/BA199, 72 h; how it was run: as §1

| SMILES | Ratio IC50 [1] | CC50 at 24 h [2] [µM] | IC50 [3] [µM] | Ratio CC50/IC50 [4] | IC50 [5] [µM] | IC50 [6] [µM] | Ratio CC50/IC50 [7] | Ratio CC50/IC50 [8] | Ratio IC50 [9] | Ratio CC50/IC50 [10] | IC50 [11] [µM] |
| --- | --- | --- | --- | --- | --- | --- | --- | --- | --- | --- | --- |
| O=C1C=C(n2cc(-c3ccccc3)nn2)C(=O)c2ccccc21 | 2.2 | 10.2 | 21.6 | 1.28 | 16.7 | 17.2 | 0.61 | 0.47 | 2 | 0.59 | 7.94 |
| COc1ccc(-c2cn(C3=CC(=O)c4ccccc4C3=O)nn2)cc1 | 2.2 | 16.8 | 15.8 | 0.68 | 34.3 | 18.6 | 0.49 | 1.06 | 2 | 0.9 | 24.5 |
| O=C1C=C(n2cc(-c3ccc(Br)cc3)nn2)C(=O)c2ccccc21 | 2.2 | 21.4 | 17.2 | 0.43 | 57.8 | 14.1 | 0.37 | 1.24 | 2 | 1.52 | 50.1 |
| Cc1ccc(-c2cn(C3=CC(=O)c4ccccc4C3=O)nn2)cc1 | 2.2 | 15.2 | 8.8 | 1.1 | 21.2 | 13.6 | 0.71 | 1.72 | 2 | 1.12 | 13.8 |
| O=C1C=C(n2cc(CO)nn2)C(=O)c2ccccc21 | 2.2 | 9.51 | 39.1 | 0.45 | 23.9 | 5.8 | 0.4 | 0.24 | 2 | 1.64 | 21.3 |
| CC1(C)OC2=C(C(=O)C(=O)c3ccccc32)C1n1cc(-c2ccc(F)cc2)nn1 (configuration not stated) | 23 | 3.52 | 4.32 | 0.8 | 4.7 | 4.9 | 0.75 | 0.81 | 15.5 | 0.72 | 4.39 |
| O=C1C=C(n2cc(CN3C(=O)c4ccccc4C3=O)nn2)C(=O)c2ccccc21 | 2.2 | 5.39 | 42.1 | 0.13 | 50.6 | 8.47 | 0.11 | 0.13 | 2 | 0.64 | 40.2 |
